Usually IC50 stands for the concentration at which inhibition is half-maximal. For orientation: LC50 means the concentration that kills 50% of the test population.

Structures are written as SMILES. Activity calls are given as the source filed them. The calls are words filed in the database; no cut-off is given here.

Data set [1] deals with DU-145. Description: Antiproliferative activity against human DU145 cells assessed as growth inhibition at 0.01 ug/mL after 48 hrs by MTT assay relative to control. The class given is functional. The conditions noted are these: for inhibition of growth at 0.01 µg/mL: DU-145, 48 h, read-out: GI. The method, boiled down: (§1)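 DU-145 cells grown in DMEM with 10% heat-inactivated FBS and streptomycin/penicillin at 37 °C, 5% CO2. Cells seeded at 5×10³/well and left to attach 24 h. Compounds in ethanol, final 0.01, 0.5, 1.0, 2.0 and 5.0 µg/mL, given in triplicate for 48 h. MTT added for 4 h, formazan dissolved in DMSO, A570 read. Viability is A(test)/A(control)×100, mean ± SEM of 3 experiments. IC50 taken from a linear log dose–response fit.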

Data set [2] concerns DU-145. As to the kind of experiment: Antiproliferative activity against human DU145 cells assessed as growth inhibition at 0.5 ug/mL after 48 hrs by MTT assay relative to control. The class given is functional. The conditions noted are these: for inhibition of growth at 0.5 µg/mL: DU-145, 48 h, read-out: GI. The essentials: as §1
In general terms: Tetrazolium assays rely on reduction of a dye to a coloured formazan, in cell work by metabolically active cells.

The test system of data set [3] is DU-145. As to the kind of experiment: Antiproliferative activity against human DU145 cells assessed as growth inhibition at 1 ug/mL after 48 hrs by MTT assay relative to control. The conditions noted are these: for inhibition of growth at 1 µg/mL: DU-145, 48 h, read-out: GI. In kind it is functional. The method, boiled down: as §1
Data set [4] concerns DU-145. Description: Antiproliferative activity against human DU145 cells assessed as growth inhibition at 2 ug/mL after 48 hrs by MTT assay relative to control. In kind it is functional. The note with it: for inhibition of growth at 2 µg/mL: DU-145, 48 h, read-out: GI. The essentials: as §1
Data set [5] concerns DU-145. As to the kind of experiment: Antiproliferative activity against human DU145 cells assessed as growth inhibition at 5 ug/mL after 48 hrs by MTT assay relative to control. The conditions noted are these: for inhibition of growth at 5 µg/mL: DU-145, 48 h, read-out: GI. The class given is functional. The essentials: as §1
Data set [6] deals with DU-145. Description: Antiproliferative activity against human DU145 cells assessed as growth inhibition after 48 hrs by MTT assay. In kind it is functional, cell-based. The note with it: DU-145, 48 h. The essentials: as §1
Data set [7] relates to Rattus norvegicus. Description: Antiandrogenic activity in Sprague-Dawley rat assessed as increase of serum testosterone level at 40 mg/kg, ip equimolar dose of finasteride after 6 hrs by ELISA. The class given is functional. The method, boiled down: (§2)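 Intact male Sprague Dawley rats (200–250 g), 5 per group. Compounds suspended in olive oil:ethanol (95:5), single intraperitoneal dose equimolar to 40 mg/kg finasteride; controls received vehicle alone. Blood taken by cardiac puncture under diethyl ether anaesthesia 6 h after dosing. Serum testosterone measured by competitive ELISA (T-antibody-coated wells, HRP-T conjugate, 4 h at 37 °C, H2O2 substrate 20 min, H2SO4 stop) at 450 nm. Results are mean ± SEM.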
In general terms: In an ELISA, binding on a coated surface is turned into a signal by an enzyme label.

A short description of data set [8]: Cytotoxicity against Balb/C mouse macrophages assessed as cell viability after 24 hrs by MTT assay. The class given is cell-based. The note with it: Macrophage.
Data set [9] has as its system Rattus norvegicus. As to the kind of experiment: Antiandrogenic activity in ip dosed Sprague-Dawley rat assessed as increase of serum testosterone level after 6 hrs by ELISA (reference value: 0.742 +/- 0.07 ng/ml). In kind it is functional. The method, boiled down: as §2
Data set [10] can be described thus: Cytotoxicity against Balb/C mouse macrophages assessed as cell viability at 5 ug/ml after 24 hrs by MTT assay. In kind it is cell-based, Macrophage. The conditions noted are these: read-out: Activity.

As to `C[C@]12CC[C@H](OC(=O)c3ccccc3)CC1=CC[C@@H]1[C@@H]2CC[C@]2(C)NC(=O)CC[C@@H]12`, in [1], the inhibition of growth at 0.01 µg/mL was 28.1%. Besides, the inhibition of growth at 0.5 µg/mL in data set [2] stood at 35.7%. The inhibition of growth at 1 µg/mL in data set [3] worked out at 38.8%. Moreover, the inhibition of growth at 2 µg/mL in data set [4] was 45%. For the same molecule, the inhibition of growth at 5 µg/mL in data set [5] is 63.6%. In data set [6], the IC50 was 9.5 µM. The outcome in data set [7] was Active.
`C[C@]12CC[C@H](O)CC1=CC[C@@H]1[C@@H]2CC[C@]2(C)NC(=O)CC[C@@H]12`: the “growth inhibition (GI)” value in data set [1], in [2], in data set [3], in [4] and in data set [5] was “inactive” throughout. Besides, in data set [7], the outcome was Active.
Regarding `C[C@]12CC[C@H](OC(=O)c3ccc(N)cc3)CC1=CC[C@@H]1[C@@H]2CC[C@]2(C)NC(=O)CC[C@@H]12`, in data set [1], the inhibition of growth at 0.01 µg/mL was 30.5%. Also, the inhibition of growth at 0.5 µg/mL in data set [2] came to 43.4%. Further, the inhibition of growth at 1 µg/mL in [3] came to 45%. Also, the inhibition of growth at 2 µg/mL in data set [4] was 48%. In addition, in data set [5], the inhibition of growth at 5 µg/mL worked out at 82.4%. Also, the IC50 in [6] stood at 7.1 µM. Besides, the outcome in data set [7] was Active.
With `C[C@]12CC[C@H](OC(=O)Cc3ccccc3)CC1=CC[C@@H]1[C@@H]2CC[C@]2(C)NC(=O)CC[C@@H]12`, the “growth inhibition (GI)” value in data set [1], in data set [2] and in data set [3] was “inactive” each time. Also, the inhibition of growth at 2 µg/mL in [4] came out at 48.3%. For the same molecule, the inhibition of growth at 5 µg/mL in [5] was determined as 73.1%. Further, in [6], the concentration for half-maximal inhibition (IC50) amounted to 7.1 µM. In addition, the median lethal concentration (LC50) in data set [8] came out at 26 µM. Also, the outcome in data set [7] was Active.
Consider `C[C@]12CC[C@H](OC(=O)c3ccc([N+](=O)[O-])cc3)CC1=CC[C@@H]1[C@@H]2CC[C@]2(C)NC(=O)CC[C@@H]12`, for which the inhibition of growth at 0.01 µg/mL in [1] was 33.9%. In [2], the inhibition of growth at 0.5 µg/mL was determined as 41.4%. In addition, the inhibition of growth at 1 µg/mL in [3] is 57.9%. The inhibition of growth at 2 µg/mL in data set [4] stood at 73.5%. The inhibition of growth at 5 µg/mL in data set [5] was determined as 88.9%. The IC50 in data set [6] turned out to be 5.2 µM. The outcome in data set [7] was Active.
As for `CC(C)(C)NC(=O)[C@H]1CC[C@H]2[C@@H]3CC[C@H]4NC(=O)C=C[C@]4(C)[C@H]3CC[C@]12C` [FINASTERIDE], the inhibition of growth at 0.01 µg/mL in [1] was determined as 5%. Besides, in data set [2], the inhibition of growth at 0.5 µg/mL amounted to 8.83%. The inhibition of growth at 1 µg/mL in data set [3] came out at 16.5%. In [4], the inhibition of growth at 2 µg/mL came out at 36%. The inhibition of growth at 5 µg/mL in [5] came out at 78.5%. The IC50 in data set [6] stood at 3.9 µM. Also, the Activity in data set [9] came out at 1.26 ng/mL.
Take `C[C@]12CC[C@H](OC(=O)CCl)CC1=CC[C@@H]1[C@@H]2CC[C@]2(C)NC(=O)CC[C@@H]12`: the “growth inhibition (GI)” value in [1], in data set [2], in data set [3], in data set [4] and in data set [5] was “inactive” throughout. Moreover, the viability at 24 h, 5 ug/ml in [10] stood at 6%. The Activity in data set [7] (route intraperitoneal) amounted to 0.82 ng/mL.
Turning to `COc1ccc(C(=O)O[C@H]2CC[C@@]3(C)C(=CC[C@@H]4[C@@H]3CC[C@]3(C)NC(=O)CC[C@@H]43)C2)cc1`, in [1], the inhibition of growth at 0.01 µg/mL stood at 17.4%. Besides, the inhibition of growth at 0.5 µg/mL in data set [2] amounted to 25.2%. Further, the inhibition of growth at 1 µg/mL in [3] was determined as 21.3%. In addition, the inhibition of growth at 2 µg/mL in data set [4] was 33.9%. For the same molecule, the inhibition of growth at 5 µg/mL in [5] came to 43%. Besides, the IC50 in [6] worked out at 15.1 µM. The Activity in data set [7] (route intraperitoneal) stood at 1.05 ng/mL.
With `C[C@]12CC[C@H](OC(=O)c3ccc(Cl)cc3)CC1=CC[C@@H]1[C@@H]2CC[C@]2(C)NC(=O)CC[C@@H]12`, in data set [1], the inhibition of growth at 0.01 µg/mL turned out to be 19%. For the same molecule, the inhibition of growth at 0.5 µg/mL in data set [2] was found to be 27.9%. Further, in data set [3], the inhibition of growth at 1 µg/mL turned out to be 42.2%. In addition, the inhibition of growth at 2 µg/mL in [4] turned out to be 49.4%. Besides, the inhibition of growth at 5 µg/mL in data set [5] came to 67.6%. For the same molecule, the IC50 in [6] amounted to 8.3 µM. Besides, in data set [10], the viability at 24 h, 5 ug/ml turned out to be 6%. Besides, the outcome in data set [7] was Active.
For `C[C@]12CC[C@H](OC(=O)c3ccc(O)cc3)CC1=CC[C@@H]1[C@@H]2CC[C@]2(C)NC(=O)CC[C@@H]12`, the inhibition of growth at 0.01 µg/mL in [1] was determined as 30.7%. In data set [2], the inhibition of growth at 0.5 µg/mL is 51.4%. Also, in data set [3], the inhibition of growth at 1 µg/mL came to 59.2%. The inhibition of growth at 2 µg/mL in data set [4] was 65.6%. For the same molecule, the inhibition of growth at 5 µg/mL in data set [5] stood at 69.5%. The IC50 in data set [6] was determined as 5.7 µM. Also, the outcome in data set [7] was Active.
Regarding `C[C@]12CC[C@H](OC(=O)COc3ccccc3)CC1=CC[C@@H]1[C@@H]2CC[C@]2(C)NC(=O)CC[C@@H]12`, the “growth inhibition (GI)” value in data set [1], in data set [2], in [3], in data set [4] and in [5] was “inactive” throughout. The outcome in data set [7] was Active.
With `Cc1ccc(C(=O)O[C@H]2CC[C@@]3(C)C(=CC[C@@H]4[C@@H]3CC[C@]3(C)NC(=O)CC[C@@H]43)C2)cc1`, in data set [1], the inhibition of growth at 0.01 µg/mL is 21.6%. In addition, the inhibition of growth at 0.5 µg/mL in data set [2] was 29.5%. The inhibition of growth at 1 µg/mL in data set [3] came out at 40.7%. In data set [4], the inhibition of growth at 2 µg/mL is 68.1%. For the same molecule, the inhibition of growth at 5 µg/mL in [5] stood at 77%. Besides, the IC50 in [6] came to 7.5 µM. Besides, the result in [7] was Active.

Values taken from ChEMBL document CHEMBL1165859, “Synthesis, antiproliferative, acute toxicity and assessment of antiandrogenic activities of some newly synthesized steroidal lactams” (Eur J Med Chem, 2010).
